Experimental data taken from ChEMBL document CHEMBL2046403, “Biochemical and pharmacological evaluation of 4-hydroxychromen-2-ones bearing polar C-3 substituents as anticoagulants” (Eur J Med Chem, 2012).

Tests used:
[1] = biological target: VKORC1 (Rattus norvegicus); assay: Inhibition of VKORC1
[2] = system: Plasma; assay: Anticoagulant activity in Wistar albino rat plasma assessed as international normalized ratio at 0.1 mg/kg, ip; assay type: functional; conditions: route intraperitoneal
Procedure, shortened: (§1)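 Adult Wistar rats (2.5 months, 220–250 g), three per compound and control, were given a single i.p. dose of 0.1 or 0.5 mg/kg in ethanol solution and sacrificed 24 h later. […] Plasma prothrombin time was measured by Quick method and reported in seconds and as INR, from at least three measurements.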

[3] = system: Plasma; assay: Anticoagulant activity in human plasma assessed as prothrombin time at 1 mg/ml; assay type: functional
Procedure, shortened: (§2)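 Frozen human plasma (blood type A+) was used. Compounds were prepared at 1 mg/mL in a vehicle of 96% EtOH, 0.9% NaCl, 20% glycerol and phosphate buffer pH 7. Prothrombin time was measured by Quick method and reported in seconds and as INR, with SD from at least three measurements.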

[4] = system: Plasma; assay: Anticoagulant activity in Wistar albino rat plasma assessed as prothrombin time at 0.5 mg/kg/day, ip administered for 5 days measured after second dose; assay type: functional; conditions: route intraperitoneal
Procedure, shortened: (§3)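 Wistar rats, three per group, were dosed i.p. at 0.5 mg/kg per day over five days in ethanol solution and sacrificed on day six. Plasma prothrombin time was measured by Quick method after the second 0.5 mg/kg administration, reported in seconds and INR. Where animals were dosed more than once, PTs were averaged.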

[5] = system: Rattus norvegicus; assay: Drug metabolism in Wistar albino rat assessed as coumarin-7-glucuronide level in urine at 1 mg/kg, ip measured after 72 hrs by GC/MS analysis; conditions: in vivo
[6] = system: Rattus norvegicus; assay: Hepatotoxicity in Wistar albino rat assessed as change in serum AST level at 0.5 mg/kg/day, ip administered for 5 days measured after second compound dose; conditions: in vivo, 120 h
[7] = system: Rattus norvegicus; assay: Anticoagulant activity in Wistar rats in vivo assessed as prothrombin time
[8] = system: Plasma; assay: Anticoagulant activity in Wistar albino rat plasma assessed as international normalized ratio at 0.5 mg/kg/day, ip administered for 5 days measured after second dose; assay type: functional; conditions: route intraperitoneal
Procedure, shortened: as §3

[9] = system: Plasma; assay: Anticoagulant activity in Wistar albino rat plasma assessed as prothrombin time at 0.5 mg/kg, ip relative to untreated control; assay type: functional; conditions: route intraperitoneal
Procedure, shortened: (§4)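 Rats (Wistar, 220–250 g, n=3 per group) were dosed i.p. with 0.5 mg/kg compound in ethanol solution. Prothrombin time was measured in plasma by Quick method and expressed as fold of the matching control value. […] Groups were compared by one-way ANOVA with Dunnett T3 or Bonferroni post-hoc tests.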

[10] = system: Plasma; assay: Anticoagulant activity in Wistar albino rat plasma assessed as prothrombin time at 0.5 mg/kg, ip relative to warfarin; assay type: functional; conditions: route intraperitoneal
Procedure, shortened: as §4

[11] = system: Plasma; assay: Anticoagulant activity in Wistar albino rat plasma assessed as prothrombin time at 0.1 mg/kg, ip; assay type: functional; conditions: route intraperitoneal
Procedure, shortened: as §1

[12] = system: Rattus norvegicus; assay: Hepatotoxicity in Wistar albino rat assessed as change in serum iron level at 0.5 mg/kg/day, ip administered for 5 days measured after second compound dose; assay type: toxicity, organism-based; design: route intraperitoneal; conditions: in vivo, 120 h
[13] = system: Rattus norvegicus; assay: Hepatotoxicity in Wistar albino rat assessed as change in serum ALT level at 0.5 mg/kg/day, ip administered for 5 days measured after second compound dose; conditions: in vivo, 120 h
[14] = system: Rattus norvegicus; assay: Hepatotoxicity in Wistar albino rat assessed as change in serum AST level at 0.5 mg/kg, ip measured after 24 hrs; assay type: toxicity, organism-based; design: dose 0.5 mg/kg, route intraperitoneal; conditions: in vivo
[15] = system: Plasma; assay: Anticoagulant activity in human plasma assessed as international normalized ratio at 1 mg/ml; assay type: functional
Procedure, shortened: as §2

[16] = system: Rattus norvegicus; assay: Hepatotoxicity in Wistar albino rat assessed as change in serum gamma-GT level at 0.5 mg/kg, ip administered for 5 days measured after second compound dose; assay type: toxicity, organism-based; design: dose 0.5 mg/kg, route intraperitoneal; conditions: in vivo, 120 h
[17] = system: Rattus norvegicus; assay: Hepatotoxicity in Wistar albino rat assessed as change in serum gamma-GT level at 0.5 mg/kg, ip measured after 24 hrs; assay type: toxicity, organism-based; design: dose 0.5 mg/kg, route intraperitoneal; conditions: in vivo
[18] = system: Plasma; assay: Anticoagulant activity in Wistar albino rat plasma assessed as international normalized ratio at 0.5 mg/kg, ip; assay type: functional; conditions: route intraperitoneal
Procedure, shortened: as §1

[19] = system: Rattus norvegicus; assay: Hepatotoxicity in Wistar albino rat assessed as change in serum ALT level at 0.5 mg/kg, ip measured after 24 hrs; assay type: toxicity, organism-based; design: dose 0.5 mg/kg, route intraperitoneal; conditions: in vivo
[20] = system: Plasma; assay: Anticoagulant activity in Wistar albino rat plasma assessed as prothrombin time at 0.5 mg/kg, ip; assay type: functional; conditions: route intraperitoneal
Procedure, shortened: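 Adult Wistar rats (2.5 months, 220–250 g), three per compound and control, were given a single i.p. dose of 0.1 or 0.5 mg/kg in ethanol solution and sacrificed 24 h later. Plasma prothrombin time was measured by Quick method and reported in seconds and as INR, from at least three measurements.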

[21] = system: Rattus norvegicus; assay: Hepatotoxicity in Wistar albino rat assessed as change in serum albumin level at 0.5 mg/kg, ip measured after 24 hrs; assay type: toxicity, organism-based; design: dose 0.5 mg/kg, route intraperitoneal; conditions: in vivo
[22] = system: Plasma; assay: Anticoagulant activity in Wistar albino rat plasma assessed as fibrinogen level; assay type: functional
Procedure, shortened: (§5)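 Adult albino Wistar rats (2.5 months old, 220–250 g), three per compound and control. […] Fibrin time and fibrinogen were determined on plasma. Fibrinogen was quantified by biuret method at 540 nm. At least three measurements, reported with standard deviation.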

[23] = system: Rattus norvegicus; assay: Hepatotoxicity in Wistar albino rat assessed as change in serum AST level at 0.5 mg/kg, ip measured after 24 hrs relative to untreated control; assay type: toxicity, organism-based; design: dose 0.5 mg/kg, route intraperitoneal; conditions: in vivo
Procedure, shortened: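 Serum AST was measured 24 h after a single 0.5 mg/kg i.p. dose (ethanol solution) in Wistar rats, three per group, by IFCC UV kinetic method at 340 nm. Activity was expressed as fold of the negative (96% ethanol) control, and compared by one-way ANOVA with post-hoc tests.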

[24] = system: Rattus norvegicus; assay: Hepatotoxicity in Wistar albino rat assessed as change in serum bilirubin level at 0.5 mg/kg, ip measured after 24 hrs; assay type: toxicity, organism-based; design: dose 0.5 mg/kg, route intraperitoneal; conditions: in vivo
[25] = system: Rattus norvegicus; assay: Drug metabolism in Wistar albino rat assessed as 7-hydroxycoumarin level in urine at 1 mg/kg, ip measured after 72 hrs by GC/MS analysis; conditions: in vivo
[26] = system: Plasma; assay: Anticoagulant activity in Wistar albino rat plasma assessed as fibrinogen level at 0.5 mg/kg/day, ip administered for 5 days; assay type: functional; conditions: route intraperitoneal
Procedure, shortened: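 Wistar rats (220–250 g), three per group, got one i.p. dose of 0.5 mg/kg per day for five days and were sacrificed on day six. […] Plasma fibrinogen was measured by biuret method at 540 nm.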

[27] = system: Rattus norvegicus; assay: Hepatotoxicity in Wistar albino rat assessed as change in serum protein level at 0.5 mg/kg, ip measured after 24 hrs; assay type: toxicity, organism-based; design: dose 0.5 mg/kg, route intraperitoneal; conditions: in vivo
[28] = system: Rattus norvegicus; assay: Hepatotoxicity in Wistar albino rat assessed as change in serum ALP level at 0.5 mg/kg, ip measured after 24 hrs; assay type: toxicity, organism-based; design: dose 0.5 mg/kg, route intraperitoneal; conditions: in vivo
[29] = system: Rattus norvegicus; assay: Hepatotoxicity in Wistar albino rat assessed as change in serum iron level at 0.5 mg/kg, ip measured after 24 hrs; assay type: toxicity, organism-based; design: dose 0.5 mg/kg, route intraperitoneal; conditions: in vivo
[30] = system: Plasma; assay: Anticoagulant activity in Wistar albino rat plasma assessed as fibrin time; assay type: functional
Procedure, shortened: as §5

[31] = system: Rattus norvegicus; assay: Hepatotoxicity in Wistar albino rat assessed as change in serum albumin level at 0.5 mg/kg/day, ip administered for 5 days; assay type: toxicity, organism-based; design: route intraperitoneal; conditions: in vivo, 120 h
[32] = system: Rattus norvegicus; assay: Hepatotoxicity in Wistar albino rat assessed as change in serum protein level at 0.5 mg/kg/day, ip administered for 5 days; assay type: toxicity, organism-based; design: route intraperitoneal; conditions: in vivo, 120 h
[33] = system: Rattus norvegicus; assay: Toxicity in Wistar albino rat assessed as lethal dose at 0.5 mg/kg/day, ip administered for 5 days; assay type: organism-based; design: route intraperitoneal; conditions: in vivo, 120 h

Row | SMILES | Ratio [2] | PT [3] | PT [4] | Drug metabolism [5] | AST [6] | IC50 [7] | fold change (FC) [9] | PT [11] | Activity [12] | Activity [14] | Activity [17] | Activity [19] | PT [20] | Activity [21] | Activity [22] | Activity [24] | Activity [27] | Activity [28] | Activity [29] | Time [30] | other results
1 | CCOC(=O)C(C(=O)OCC)=C(C)c1c(O)c2ccccc2oc1=O | 0.13 | 23 s | 30 s | Active | 209.9 U/L | 141 µM | 1.08 | 10.3 s | 17.7 µmol/L | 238.3 U/L | 3.1 U/L | 71.8 U/L | 10.5 s | 35.2 g/L | 5.1 g/L | 2 µmol/L | 67.2 g/L | 513 U/L | 28.4 µmol/L | 51.3 s | Ki [1]: 68.9 µM; Ratio [8]: 0.13; Activity [10]: 86.06%; ALT [13]: 55.5 U/L; Ratio [15]: 1.99; Activity [16]: 2.3 U/L; Ratio [18]: 0.13; fold change (FC) [23]: 1.41; Drug metabolism [25]: Active; Activity [26]: 1.6 g/L
2 | C/C(=C(\C#N)C(=O)O)c1c(O)c2ccccc2oc1=O | 0.66 | 21 s | – | – | – | 2340 µM | – | 8.2 s | – | – | – | – | 9.2 s | 38.6 g/L | 0.5 g/L | – | 68.9 g/L | – | – | 196.8 s | Activity [31]: 38.6 g/L; Activity [32]: 68.9 g/L; Ratio [15]: 2.25; Ratio [18]: 0.69
3 | O=c1oc2ccccc2c(O)c1-c1csc(Nc2ccc(S(=O)(=O)O)cc2)n1 | 0.82 | 26.5 s | 28.6 s | Active | 207.5 U/L | 141 µM | 1.27 | 10.4 s | 19 µmol/L | 269.7 U/L | 2.4 U/L | 58.4 U/L | 12.4 s | 40.8 g/L | – | 1.6 µmol/L | 64.9 g/L | 164 U/L | 19.3 µmol/L | >500 s | Ki [1]: 44.8 µM; Ratio [8]: 1.38; fold change (FC) [10]: 1.18; ALT [13]: 63 U/L; Ratio [15]: 2.6; Activity [16]: 2.2 U/L; Ratio [18]: 0.84; fold change (FC) [23]: 1.59; Drug metabolism [25]: Active; Activity [26]: 0.9 g/L
4 | O=c1oc2ccccc2c(O)c1-c1csc(Nc2cccc([N+](=O)[O-])c2)n1 | – | 24.4 s | 28.1 s | Active | 210.7 U/L | 741 µM | 1.48 | 9.6 s | 17.3 µmol/L | 294.6 U/L | 2.8 U/L | 52.4 U/L | 14.4 s | 39.7 g/L | 0.6 g/L | 2.2 µmol/L | 64.2 g/L | 225 U/L | 29.7 µmol/L | >500 s | fold change (FC) [10]: 1.18; ALT [13]: 65.1 U/L; Activity [16]: 2.6 U/L; fold change (FC) [23]: 1.74; Drug metabolism [25]: Active; Activity [26]: 1.74 g/L
5 | CC(=O)CC(c1ccccc1)c1c(O)c2ccccc2oc1=O (stereo not given) [WARFARIN] | – | 18.5 s | – | – | – | – | – | 10.3 s | – | 277.3 U/L | 3.4 U/L | 51.5 U/L | – | 34.5 g/L | 1.9 g/L | 1.3 µmol/L | 59.4 g/L | 170 U/L | 22.3 µmol/L | 33.4 s | Activity [33]: Toxic
